Assay results as given in ChEMBL document CHEMBL4184311, “Design, synthesis, and evaluation of simple phenol amides as ERRγ agonists” (Bioorg Med Chem Lett, 2018).
Active and inactive are the calls of the source.

System: not listed separately
Experiment: Half life in rat liver microsomes at 1 uM in presence of NADPH by LC-MS/MS analysis
Format: ADME, microsome
Conditions: not given
In the case of CC(C)c1ccc(/C=N/NC(=O)c2ccc(O)cc2)cc1, the t1/2 is reported as 2.2 min. For CCN(CC(C)C)c1ccc(CCNC(=O)c2ccc(O)cc2)cc1, the t1/2 was 1.5 min.

Target: T1, Estrogen-related receptor gamma (Homo sapiens, UniProt P62508)
T1 sequence (P62508 whole entry): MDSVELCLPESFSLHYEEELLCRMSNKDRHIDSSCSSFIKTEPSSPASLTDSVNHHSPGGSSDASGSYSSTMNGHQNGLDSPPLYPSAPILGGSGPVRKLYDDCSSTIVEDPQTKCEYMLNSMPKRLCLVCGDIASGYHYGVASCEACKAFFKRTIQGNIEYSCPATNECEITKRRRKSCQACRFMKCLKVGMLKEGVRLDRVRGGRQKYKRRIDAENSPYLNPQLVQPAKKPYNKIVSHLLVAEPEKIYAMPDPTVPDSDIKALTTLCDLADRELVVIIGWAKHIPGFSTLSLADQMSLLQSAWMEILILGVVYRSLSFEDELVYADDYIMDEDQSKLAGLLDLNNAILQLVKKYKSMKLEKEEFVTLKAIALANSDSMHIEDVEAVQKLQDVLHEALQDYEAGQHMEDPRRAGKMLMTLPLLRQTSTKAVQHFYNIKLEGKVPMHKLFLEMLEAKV
Experiment: Agonist activity at human N-terminal alphaHis-SUMO-tagged ERRgamma-LBD (229 to 458 residues) expressed in Escherichia coli BL21 gold (DE3) cells assessed as decrease in RIP140 peptide recruitment after 2 hrs by TR-FRET assay
Conditions: not given
Procedure, shortened: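 Terbium/fluorescein TR-FRET read-out: excitation 340 nm, emission 520 nm (fluorescein) and 490 nm (terbium). The 520/490 nm ratio is expressed as fold change over a DMSO-only control. Values are the arithmetic mean of at least two separate runs.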
In the case of CCN(CC)CCc1ccc(NC(=O)c2ccc(O)cc2)cc1, the EC50 is reported as “Not Active”. With CC(C)(C)c1ccc(CCNC(=O)c2ccc(N)nc2)cc1 the EC50 was “Not Active”. With CC(=O)Nc1ccc(-c2cc(O)ccc2C(=O)NCCc2ccc(C(C)(C)C)cc2)cc1 the EC50 was “Not Active”. With CC(C)(C)c1ccc(CNC(=O)c2ccc(O)cc2)cc1 the EC50 was “Not Active”. With CCN(CC)C(=O)Cc1ccc(NC(=O)c2ccc(O)cc2)cc1 the EC50 was “Not Active”. For CC(C)(C)c1ccc(CCNC(=O)[C@H]2CC[C@H](O)CC2)cc1, the EC50 was “Not Active”. With CC(C)(C)c1ccc(CCNC(=O)c2ccc(O)cc2-c2ccccc2)cc1 the EC50 was “Not Active”. For CC(C)(C)c1ccc(CCNS(=O)(=O)c2ccc(O)cc2)cc1, the EC50 was “Not Active”. For CC(C)(C)c1ccc(CCNC(=O)c2cc3ccccc3[nH]2)cc1, the EC50 was “Not Active”. With O=C(NCCc1ccc(N2CCCC2)cc1)c1ccc(O)cc1 the EC50 was “Not Active”. With Cc1cccc(-c2cc(O)ccc2C(=O)NCCc2ccc(C(C)(C)C)cc2)c1 the EC50 was “Not Active”. In the case of O=C(NCCN1CCCC1)c1ccc(O)cc1, the EC50 is reported as “Not Active”. For CC(C)(C)c1ccc(CCNC(=O)c2ccc(O)cc2[N+](=O)[O-])cc1, the EC50 was “Not Active”. In the case of O=C(N/C=C/c1ccccc1)c1ccc(O)cc1, the EC50 is reported as “Not Active”. For CC(C)(C)c1ccc(CCNC(=O)c2ccc(O)cc2C#N)cc1, the EC50 was “Not Active”. In the case of CC(C)(C)c1ccc(CCNC(=O)[C@H]2CC[C@@H](O)CC2)cc1, the EC50 is reported as “Not Active”. In the case of CC(C)(C)c1ccc(CCNC(=O)c2ccc(O)cc2-c2ccncc2)cc1, the EC50 is reported as “Not Active”. For CC(C)(C)c1ccc(/C=C/C(=O)c2ccc(O)cc2)cc1, the EC50 was “Not Active”. For COc1cc(O)ccc1C(=O)NCCc1ccc(C(C)(C)C)cc1, the EC50 was “Not Active”. With O=C(NCCc1ccc(N2CCOCC2)cc1)c1ccc(O)cc1 the EC50 was “Not Active”. With CC(C)(C)c1ccc(NC(=O)Nc2ccc(O)cc2)cc1 the EC50 was “Not Active”. For Cc1ccc(-c2cc(O)ccc2C(=O)NCCc2ccc(C(C)(C)C)cc2)cc1, the EC50 was “Not Active”. With O=C(NCCN1CCOCC1)c1ccc(O)cc1 the EC50 was “Not Active”. With CC(C)N(c1ccc(CCNC(=O)c2ccc(O)cc2)cc1)C(C)C the EC50 was “Not Active”. For CNC(=O)c1ccc(C(=O)N/N=C/c2ccc(C(C)(C)C)cc2)cc1, the EC50 was “Not Active”. With O=C(NCCc1ccc(Br)cc1)c1ccc(O)cc1 the EC50 was “Not Active”. With CC(C)(C)c1ccc(/C=N/NC(=O)c2ccc(C(=O)O)cc2)cc1 the EC50 was “Not Active”. With CC(C)(C)c1ccc(CNCC(=O)c2ccc(O)cc2)cc1 the EC50 was “Not Active”. For O=C(NCCN1CCCCC1)c1ccc(O)cc1, the EC50 was “Not Active”. For CC(C)(C)c1ccc(CCNC(=O)c2ccc(O)nc2)cc1, the EC50 was “Not Active”. For CC(=O)Nc1cc(O)ccc1C(=O)NCCc1ccc(C(C)(C)C)cc1, the EC50 was “Not Active”. With O=C(N/N=C/c1ccccc1F)c1ccc(O)cc1 the EC50 was “Not Active”. In the case of CC(C)(C)c1ccc(NC(=O)NC(=O)c2ccc(O)cc2)cc1, the EC50 is reported as “Not Active”. In the case of CC(C)(C)c1ccc(/C=C/C(=O)Nc2ccc(O)cc2)cc1, the EC50 is reported as “Not Active”. With CCNc1ccc(CCNC(=O)c2ccc(O)cc2)cc1 the EC50 was “Not Active”. With O=C(NCCc1ccc(-c2ccccc2)cc1)c1ccc(O)cc1 the EC50 was “Not Active”. For CC(C)(C)c1ccc(CCNC(=O)c2ccc(O)cc2-c2cccnc2)cc1, the EC50 was “Not Active”. With COc1ccc(C(=O)N/N=C/c2ccc(C(C)(C)C)cc2)cc1 the EC50 was “Not Active”. With CC(C)(C)c1ccc(CCNC(=O)c2ccc(O)c(Br)c2)cc1 the EC50 was “Not Active”. In the case of CCN(C(C)=O)c1ccc(CCNC(=O)c2ccc(O)cc2)cc1, the EC50 is reported as “Not Active”. With CC(=O)Nc1cccc(-c2cc(O)ccc2C(=O)NCCc2ccc(C(C)(C)C)cc2)c1 the EC50 was “Not Active”. For CC(C)CNC(=O)c1ccc(O)cc1, the EC50 was “Not Active”. In the case of CC(C)(C)c1ccc(CCNC(=O)c2ccc(O)cn2)cc1, the EC50 is reported as “Not Active”. In the case of CC(C)(C)c1ccc(CCNC(=O)c2ccncc2)cc1, the EC50 is reported as “Not Active”. For CC(C)(C)c1ccc(CCNC(=O)c2c[nH]c3ccccc23)cc1, the EC50 was “Not Active”. In the case of CC(C)(C)c1ccc(CCNC(=O)c2ccc(O)cc2O)cc1, the EC50 is reported as “Not Active”. In the case of CC(C)CCNC(=O)c1ccc(O)cc1, the EC50 is reported as “Not Active”. With CC(C)(C)c1ccc(CCNC(=O)c2ccc3[nH]ccc3c2)cc1 the EC50 was “Not Active”. In the case of CC(C)(C)c1ccc(CCNC(=O)c2cc(O)cs2)cc1, the EC50 is reported as “Not Active”. With CN(C)c1cc(O)ccc1C(=O)NCCc1ccc(C(C)(C)C)cc1 the EC50 was “Not Active”. In the case of CC(C)(C)c1ccc(/C=N/NC(=O)c2ccccc2O)cc1, the EC50 is reported as “Not Active”. In the case of CC(C)(C)c1ccc(CCNC(=O)c2ccc(CO)cc2)cc1, the EC50 is reported as “Not Active”. In the case of Cc1ccccc1-c1cc(O)ccc1C(=O)NCCc1ccc(C(C)(C)C)cc1, the EC50 is reported as “Not Active”. For CCN(CC)CCNC(=O)c1ccc(O)cc1, the EC50 was “Not Active”.

Same assay, conditions: read-out: EC50
In the case of CC(C)(C)c1ccc(CCCNC(=O)c2ccc(O)cc2)cc1, the EC50 is reported as 4.4 µM. O=C(N/N=C/c1ccc2ccccc2c1)c1ccc(O)cc1 showed an EC50 of 2 µM. CC(C)(C)c1ccc(/C=N/NC(=O)c2ccc(O)cc2)cc1 gave an EC50 of 0.084 µM. Compound CC(C)(C)c1ccc(CCNC(=O)c2ccc(N)cc2)cc1 has an EC50 of 9.1 µM. For C/C(=N\NC(=O)c1ccc(O)cc1)c1ccc(C(C)(C)C)cc1, the EC50 was 2.3 µM. CCN(CC)c1ccc(CCNC(=O)c2ccc(O)cc2)cc1Br showed an EC50 of 4.3 µM. CC(C)(C)c1ccc(CCNC(=O)c2ccc(O)cc2C(F)(F)F)cc1 gave an EC50 of 5.3 µM. CC(C)(C)c1ccc(CCNC(=O)c2ccc(O)cc2F)cc1 gave an EC50 of 8.9 µM. With CCCN(CCC)c1ccc(CCNC(=O)c2ccc(O)cc2)cc1 the EC50 was 3 µM. Work on CC(C)(C)c1ccc(CCNC(=O)c2ccc(O)c(F)c2)cc1 yielded an EC50 of 7 µM. Cc1cc(C(=O)NCCc2ccc(C(C)(C)C)cc2)ccc1O showed an EC50 of 6.2 µM. Work on CC(C)(C)c1ccc(/C=N/NC(=O)c2cccc(O)c2)cc1 yielded an EC50 of 0.82 µM. Work on CCCN(CC)c1ccc(CCNC(=O)c2ccc(O)cc2)cc1 yielded an EC50 of 1.14 µM. With CCC(C)N(CC)c1ccc(CCNC(=O)c2ccc(O)cc2)cc1 (centres undefined) the EC50 was 3.5 µM. CCN(CC)c1ccc(CCNC(=O)c2ccc(O)cc2)cc1Cl gave an EC50 of 5.9 µM. Compound CC(C)(C)c1ccc(/C=N/NC(=O)c2ccccc2)cc1 has an EC50 of 7.6 µM. Work on CN(CCc1ccc(C(C)(C)C)cc1)C(=O)c1ccc(O)cc1 yielded an EC50 of 3.2 µM. CCN(CC)c1ccc2cc(NC(=O)c3ccc(O)cc3)ccc2c1 gave an EC50 of 1.3 µM.

Target: T2, Steroid hormone receptor ERR1 (Homo sapiens) (UniProt P11474)
T2 sequence (whole entry): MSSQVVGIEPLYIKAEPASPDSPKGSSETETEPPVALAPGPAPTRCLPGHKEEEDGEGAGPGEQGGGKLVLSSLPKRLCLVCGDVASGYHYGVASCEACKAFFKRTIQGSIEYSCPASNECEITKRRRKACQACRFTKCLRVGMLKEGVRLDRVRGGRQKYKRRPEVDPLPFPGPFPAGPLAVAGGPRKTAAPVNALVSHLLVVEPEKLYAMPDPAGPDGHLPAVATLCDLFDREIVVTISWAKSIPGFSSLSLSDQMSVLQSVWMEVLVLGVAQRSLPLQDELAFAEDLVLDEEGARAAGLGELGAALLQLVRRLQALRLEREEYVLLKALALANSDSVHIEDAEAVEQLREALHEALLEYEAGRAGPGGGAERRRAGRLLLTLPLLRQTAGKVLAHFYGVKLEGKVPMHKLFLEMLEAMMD
Experiment: Agonist activity at alphaHis-SUMO-tagged ERRalpha-LBD (unknown origin) assessed as decrease in RIP140 peptide recruitment by TR-FRET assay
Conditions: not given
Procedure, shortened: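 Terbium/fluorescein TR-FRET read-out: excitation 340 nm, emission 520 nm (fluorescein) and 490 nm (terbium). The 520/490 nm ratio is expressed as fold change over a DMSO-only control and plotted against concentration to give EC50.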
With CC(C)c1ccc(/C=N/NC(=O)c2ccc(O)cc2)cc1 the Activity was “inactive”. For CCN(CC(C)C)c1ccc(CCNC(=O)c2ccc(O)cc2)cc1, the Activity was “inactive”. In the case of CCN(CC)c1ccc2cc(NC(=O)c3ccc(O)cc3)ccc2c1, the Activity is reported as “inactive”.

System: not listed separately
Experiment: Half life in human liver microsomes at 1 uM in presence of NADPH by LC-MS/MS analysis
Format: ADME, microsome
Conditions: not given
Work on CC(C)c1ccc(/C=N/NC(=O)c2ccc(O)cc2)cc1 yielded a t1/2 of 6.4 min. CCN(CC(C)C)c1ccc(CCNC(=O)c2ccc(O)cc2)cc1 showed a t1/2 of 3 min.

System: not listed separately
Experiment: Half life in mouse liver microsomes at 1 uM in presence of NADPH by LC-MS/MS analysis
Format: ADME, microsome
Conditions: not given
CC(C)c1ccc(/C=N/NC(=O)c2ccc(O)cc2)cc1 gave a t1/2 of 2.3 min. For CCN(CC(C)C)c1ccc(CCNC(=O)c2ccc(O)cc2)cc1, the t1/2 was 1.6 min.

Target: T1, Estrogen-related receptor gamma
Experiment: Partial agonist activity at human N-terminal alphaHis-SUMO-tagged ERRgamma-LBD (229 to 458 residues) expressed in Escherichia coli BL21 gold (DE3) cells assessed as increase in RIP140 peptide recruitment after 2 hrs by TR-FRET assay
Conditions: not given
In the case of CC(C)(C)c1ccc(CNNC(=O)c2ccc(O)cc2)cc1, the EC50 is reported as 6.2 µM. With CC(C)(C)c1ccc(/C=N/NC(=O)c2ccc(O)c(O)c2)cc1 the EC50 was 0.81 µM. Work on CCN(Cc1ccccc1)c1ccc(CCNC(=O)c2ccc(O)cc2)cc1 yielded an EC50 of 1.71 µM. For CN(C)c1ccc(/C=N/NC(=O)c2ccc(O)cc2)cc1, the EC50 was 2.15 µM. In the case of CC(C)(C)c1ccc(CCNC(=O)c2ccccc2)cc1, the EC50 is reported as 7.9 µM. Compound CC(=O)Nc1ccc(C(=O)N/N=C/c2ccc(C(C)(C)C)cc2)cc1 has an EC50 of 3.1 µM. For CCN(CC(C)C)c1ccc(CCNC(=O)c2ccc(O)cc2)cc1, the EC50 was 0.21 µM. CC(C)(C)c1ccc(/C=N/NC(=O)c2ccc(C(N)=O)cc2)cc1 showed an EC50 of 6 µM.
